Reference: ChEMBL document CHEMBL2311378, “Synthesis and biological activity against Trypanosoma cruzi of substituted 1,4-naphthoquinones” (Eur J Med Chem, 2013)

Columns and labels:
Trypanosoma cruzi [1] = assay: Antitrypanosomal activity against Trypanosoma cruzi Y bloodstream trypomastigotes isolated from infected Swiss mouse blood assessed as lysis level after 24 hrs; assay type: functional, organism-based
Outline: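 Infected mouse blood diluted with healthy mouse blood to 10⁶ trypomastigotes ml⁻¹. Compounds dissolved in DMSO, added to the blood, and incubated at 4 °C for 24 h. Remaining trypomastigotes were counted. Run in triplicate alongside DMSO and crystal violet controls. IC50 is the concentration lysing 50% of parasites.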

Trypanosoma cruzi [2] = assay: Antitrypanosomal activity against Trypanosoma cruzi Y bloodstream trypomastigotes isolated from infected Swiss mouse blood assessed as lysis level at 2.0 uM after 24 hrs; assay type: functional
Trypanosoma cruzi [3] = assay: Antitrypanosomal activity against Trypanosoma cruzi Y bloodstream trypomastigotes isolated from infected Swiss mouse blood assessed as lysis level at 0.5 uM after 24 hrs; assay type: functional
Trypanosoma cruzi [4] = assay: Antitrypanosomal activity against Trypanosoma cruzi Y bloodstream trypomastigotes isolated from infected Swiss mouse blood assessed as lysis level at 32.0 uM after 24 hrs; assay type: functional
Trypanosoma cruzi [5] = assay: Antitrypanosomal activity against Trypanosoma cruzi Y bloodstream trypomastigotes isolated from infected Swiss mouse blood assessed as lysis level at 8.0 uM after 24 hrs; assay type: functional

| SMILES | IC50 (Trypanosoma cruzi [1]) [µM] | Activity (Trypanosoma cruzi [2]) [%] | Activity (Trypanosoma cruzi [3]) [%] | Activity (Trypanosoma cruzi [4]) [%] | Activity (Trypanosoma cruzi [5]) [%] |
| --- | --- | --- | --- | --- | --- |
| CCCCCCCC/C=C/CCCCCCCC1=C(O)C(=O)c2ccccc2C1=O | 10.6 | 22.5 | 13.1 | 57.6 | 51.3 |
| CCCCCCCC/C=C/CCCCCCCC1=C(C)C(=O)c2ccccc2C1=O | 32.6 | 25.1 | 27.2 | 34 | 35.1 |
| CCCCCCCC/C=C/CCCCCCCC1=CC(=O)c2ccccc2C1=O | 8.1 | 45.5 | 37.2 | 49.2 | 46.1 |
| CCCCC/C=C\C/C=C/CCCCCCCC1=C(O)C(=O)c2ccccc2C1=O | 7.8 | 47.6 | 44.5 | 50.8 | 42.9 |
| CCCCC/C=C/C/C=C/CCCCCCCC1=C(C)C(=O)c2ccccc2C1=O | 16.9 | 25.6 | 15.2 | 44.5 | 47.1 |
| CCCCC/C=C/C/C=C/CCCCCCCC1=CC(=O)c2ccccc2C1=O | 26.4 | 7.8 | 0 | 49.2 | 30.9 |
| CCCCCCCC1=C(CCCCCCC)C(=O)c2ccccc2C1=O | 124 | 8.9 | 8.1 | 18.3 | 10.6 |
| O=C1C(CCCCc2ccccc2)=C(CCCCc2ccccc2)C(=O)c2ccccc21 | 25.1 | 21.5 | 3 | 44 | 35.1 |
| COc1ccc(C(CC(=O)O)C2=C(C)C(=O)c3ccccc3C2=O)cc1 (racemic) | 17.4 | 24.6 | 12 | 55 | 34 |
| COc1ccc(C(CC(=O)O)C2=CC(=O)c3ccccc3C2=O)cc1 (racemic) | 48.5 | 10.5 | 0 | 38.7 | 14.1 |
| CN(C)c1ccc(C(=C2C=CC(=[N+](C)C)C=C2)c2ccc(N(C)C)cc2)cc1 [GENTIAN VIOLET] | 31 | – | – | – | – |
| O=C1C=C(O)C(=O)c2ccccc21 [LAWSONE] | > 2500 | – | – | – | – |
